“Also recorded” adds a separate entry of the source. Read-outs that look alike come from different tables or passages of the source.
Legend:
CMG2 = biological target: T1, CMG2 (Homo sapiens, UniProt P58335, C175A/R40C); experiment: CMG2-Protective antigen; assay type: binding; settings: for inhibitory activity in CMG2 FRET assay: concentrations up to 300 μM
T1 sequence (P58335 40-217 R40C/C175A): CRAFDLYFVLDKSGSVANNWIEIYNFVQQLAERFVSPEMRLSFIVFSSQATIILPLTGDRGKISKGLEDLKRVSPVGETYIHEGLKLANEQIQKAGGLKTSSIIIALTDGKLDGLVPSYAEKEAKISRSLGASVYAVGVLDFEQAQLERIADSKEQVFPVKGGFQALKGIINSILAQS

[1] = tested on: human dermal microvascular endothelial cells (HMVEC-d); experiment: Endothelial cell migration assay; assay type: cell-based; settings: ex vivo endothelial cell migration assay
Procedure, shortened: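 HMVEC-d kept in EGM-2 and used before passage 7, resuspended in EBM with 0.1% BSA. 20,000 cells were placed on fibronectin-coated 8.0 μm-pore polycarbonate transwell inserts over full-serum (5%) medium with or without test compound, and left to migrate 4 h. Top-side cells were removed, membranes fixed and Diff-Quick stained, and 4 10X fields counted. Counts were normalized to no-treatment control, with IC50 from a binding-isotherm fit. Two experiments, n=3 each.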

Caco-2 monolayers = settings: cited from earlier work
DNA polymerases = settings: certain DNA polymerases; cited from earlier work
[2] = IP and orally at doses up to 30 mg/kg/day; cited from earlier work
bFGF-driven angiogenesis = experiment: Mouse corneal micropocket assay; assay type: in vivo, C57BL/6J mice; settings: mice
Procedure, shortened: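 Pellets with 80 ng bFGF were implanted in C57BL/6J corneas, five mice per group. Test compound was given daily by oral gavage at 20 mg/kg in 5% ethanol, or IP at 10 mg/kg/day in 2.5% DMSO, 5% Cremophor EL, 5% Tween-80, 7.5% N-methyl-2-pyrrolidone, 0.9% NaCl. Controls received vehicle. Dosing began at implantation, and vascular area was measured by slit lamp on postoperative day 5 (~10 eyes/group, t-test).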

[3] = cited from earlier work
H+, K+, ATPase = settings: cited from earlier work
angiogenesis [4] = settings: cited from earlier work
HMVEC-d cells = experiment: Endothelial cell proliferation assay; assay type: cell-based, human; settings: at doses that inhibited migration, 24 and 72 hours
[5] = cited from earlier work; remark: listed apart in the source
angiogenesis [6] = settings: therapeutic concentrations; cited from earlier work

COC(=O)c1cc(O)c(O)c(O)c1 [Methyl Gallate]
inhibitory activity in CMG2 FRET assay (CMG2): None of these compounds exhibited any inhibitory activity

O=C(OC[C@H]1O[C@@H](OC(=O)c2cc(O)c(O)c(O)c2)[C@H](OC(=O)c2cc(O)c(O)c(O)c2)[C@@H](OC(=O)c2cc(O)c(O)c(O)c2)[C@@H]1OC(=O)c1cc(O)c(O)c(O)c1)c1cc(O)c(O)c(O)c1 [PGG, 1,2,3,4,6-penta-O-galloyl-β-D-glucopyranose]
activity of HPLC fractions in the FRET assay (CMG2; fractions of the "tannic acid" sample): active | IC50 (in words) (CMG2; in vitro FRET binding assay): submicromolar | IC50 of endothelial cell migration (in words) [1]: submicromolar | nature of transport (Caco-2 monolayers): saturable | IC50 (in words) (DNA polymerases): submicromolar | ill effects [2]: without ill effects | inhibition of bFGF-driven angiogenesis (bFGF-driven angiogenesis; 10 mg/kg IP, 80 ng bFGF pellet): significantly inhibited | inhibition of bFGF-driven angiogenesis (vessel area) (bFGF-driven angiogenesis; 20 mg/kg/day by oral gavage, 80 ng bFGF pellet, day 5): significantly inhibited; also recorded: statistically significant | signs of toxicity (weight loss, hunched posture, behavioral abnormalities) (bFGF-driven angiogenesis; 10 mg/kg IP or 20 mg/kg/day oral): no obvious signs of toxicity | plasma concentrations ([3]; intraperitoneal administration): single-digit micromolar | plasma concentrations ([3]; oral administration): submicromolar | circulating concentrations ([3]; oral dose of 80 mg/kg, experimental animals): < 1 µM | IC50 (in words) (H+, K+, ATPase): submicromolar | dose at which antiangiogenic activity has been evoked (angiogenesis [4]): 4 mg/kg | cytotoxic or cytostatic effects (HMVEC-d cells): no cytotoxic or cytostatic effects

CCCOC(=O)c1cc(O)c(O)c(O)c1 [Propyl Gallate]
inhibitory activity in CMG2 FRET assay (CMG2): None of these compounds exhibited any inhibitory activity

O=C(OC[C@H]1O[C@@H](OC(=O)c2cc(O)c(O)c(OC(=O)c3cc(O)c(O)c(O)c3)c2)[C@H](OC(=O)c2cc(O)c(O)c(OC(=O)c3cc(O)c(O)c(O)c3)c2)[C@@H](OC(=O)c2cc(O)c(O)c(OC(=O)c3cc(O)c(O)c(O)c3)c2)[C@@H]1OC(=O)c1cc(O)c(O)c(OC(=O)c2cc(O)c(O)c(O)c2)c1)c1cc(O)c(O)c(OC(=O)c2cc(O)c(O)c(O)c2)c1 [Tannic acid]
toxicity upon administration in mice [5]: toxic effects

COc1ccc2[nH]c([S+]([O-])Cc3ncc(C)c(OC)c3C)nc2c1 (centres unmarked) [omeprazole]
inhibition of angiogenesis (angiogenesis [6]): fails to inhibit angiogenesis

Protocatechillic acid
IC50 (CMG2): > 300 µM

— PMC3600088 (Journal of medicinal chemistry, 2013)
